The source of these data is ChEMBL document CHEMBL1131620, “Identification of novel ligands for the gabapentin binding site on the alpha2delta subunit of a calcium channel and their evaluation as anticonvulsant agents” (J Med Chem, 1998).

SMILES strings stand for the structures.

A short description of this assay: Inhibition of specific binding of [3H]gabapentin to Gabapentin binding sites located on the alpha-2-delta subunit of calcium channel. Details: species or system Oryctolagus cuniculus. In short, it runs like this: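 [3H]Gabapentin displacement from gabapentin sites on the calcium channel α2δ subunit. IC50 (nM) is the concentration giving half-maximal inhibition of specific radioligand binding.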
For orientation: IC50 means the concentration that inhibits the measured activity by half. `NCC1(CC(=O)O)CCCCC1C1CCCCC1` (configuration not stated): the half-inhibitory concentration (IC50) was more than 10000 nM.

Take `COC1CCCCC1(CN)CC(=O)O` (configuration not stated): the IC50 was more than 10000 nM.

Take `NCC1(CC(=O)O)CCCC(c2ccccc2)C1` (configuration not stated): the IC50 was more than 10000 nM.

Take `CCCC1CCCC(CN)(CC(=O)O)C1` (configuration not stated): the IC50 turned out to be 3300 nM.

On to `C[C@H]1CC[C@@](CN)(CC(=O)O)CC1`, for which the IC50 is 440 nM.

On to `CC1(C)CCCC(CN)(CC(=O)O)C1` (configuration not stated), for which the IC50 is 880 nM.

As for `CC[C@H]1CC[C@@](CN)(CC(=O)O)CC1`, the IC50 worked out at 700 nM.

Turning to `CCC1CCCC(CN)(CC(=O)O)C1` (configuration not stated), the IC50 amounted to 280 nM.

On to `CC1(C)CC(C)(C)CC(CN)(CC(=O)O)C1`, for which the IC50 is more than 10000 nM.

Regarding `NC[C@]1(CC(=O)O)CC[C@@H](c2ccccc2)CC1`, the IC50 was more than 10000 nM.

With `C[C@H]1CC[C@](CN)(CC(=O)O)CC1`, the IC50 was more than 10000 nM.

`CC(C)C1CCCC(CN)(CC(=O)O)C1` (configuration not stated): the IC50 was determined as 6270 nM.

For the compound `NCC1(CC(=O)O)CCOCC1`, the IC50 amounted to 2380 nM.

`CC1CCCC(CN)(CC(=O)O)C1` (configuration not stated): the IC50 is more than 10000 nM.

With `NCC1(CC(=O)O)CCSCC1`, the IC50 worked out at 385 nM.

For `CC1(C)CCC(CN)(CC(=O)O)CC1`, the IC50 was determined as 1310 nM.

Take `C[C@@H]1CCC[C@@](CN)(CC(=O)O)C1`: the IC50 is 42 nM.

As to `C[C@H]1CCC[C@](CN)(CC(=O)O)C1`, the IC50 was 73 nM.

As to `NCC1(CC(=O)O)CCNCC1`, the 50% inhibitory concentration (IC50) was more than 10000 nM.

In the case of `C[C@@H]1C[C@H](C)CC(CN)(CC(=O)O)C1` (stereo in doubt; 27), the IC50 turned out to be 140 nM.

Consider `C[C@@H]1C[C@H](C)CC(CN)(CC(=O)O)C1` (stereo in doubt; 28), for which the IC50 was more than 10000 nM.

`NCC1(CC(=O)O)CCCCC1` [GABAPENTIN]: the half-inhibitory concentration (IC50) came to […].
